Data taken from ChEMBL document CHEMBL1152296, “Fragment-based design of small molecule X-linked inhibitor of apoptosis protein inhibitors” (J Med Chem, 2008).
Each block holds one molecule with its values, some of them ahead of it. Activity calls are given as the source filed them. The calls are words filed in the database; no cut-off is given here.

Experiments:
MDA-MB-231 [1] = assay: Sensitization of 120 ng/mL TRAIL-induced apoptosis in human MDA-MB-231 cells assessed as combination index at 12 uM after 24 hrs by ATPlite assay; format: functional
MDA-MB-231 [2] = assay: Sensitization of 130 ng/mL TRAIL-induced apoptosis in human MDA-MB-231 cells assessed as combination index at 13 uM after 24 hrs by ATPlite assay; format: functional
MEF [3] = assay: Inhibition of wild type MEF proliferation assessed as cell viability at 5 to 45 uM after 24 hrs by ATPlite assay relative to control; format: cell-based; details: mouse
[4] = Stability in human plasma by LC/MS/MS analysis; format: ADME, cell-free; details: read-out: Stability
Method in brief: (§1)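 Incubation in human plasma at 37 °C for 15, 60 and 120 min. Quantitation by LC/MS/MS in MRM mode, with results expressed as percent remaining of initial concentration.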

Plasma = assay: Stability in human plasma assessed as compound remaining by LC/MS/MS analysis; format: ADME, cell-free; method in brief: as §1
[5] = Metabolic stability in liver microsomes assessed as half life after 30 mins by LC/MS/MS analysis in presence of NADPH; format: ADME, Microsome
[6] = Metabolic stability in liver microsomes assessed as intrinsic clearance after 30 mins by LC/MS/MS analysis in presence of NADPH; format: ADME, Microsome; details: 0.5 h
[7] = Permeability by PAMPA method; format: ADME
[8] = Apparent solubility after 1 day by nephelometry-based method; format: physicochemical
Method in brief: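 DMSO stock at 10 mM prepared on day 1. Tested at 8 concentrations in triplicate. Assay run on day 1 and read on day 2.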

MEF [9] = assay: Inhibition of XIAP knockout MEF proliferation assessed as cell viability after 24 hrs by ATPlite assay relative to control; format: functional, cell-based; details: Mus musculus
MDA-MB-231 [10] = assay: Increase in caspase-3 activation in human MDA-MB-231 cells at 5 to 20 uM after 24 hrs by MSD assay; format: functional, cell-based
MDA-MB-231 [11] = assay: Sensitization of 50 ng/mL TRAIL-induced apoptosis in human MDA-MB-231 cells assessed as combination index at 5 uM after 24 hrs by ATPlite assay; format: functional
MDA-MB-231 [12] = assay: Sensitization of 90 ng/mL TRAIL-induced apoptosis in human MDA-MB-231 cells assessed as combination index at 9 uM after 24 hrs by ATPlite assay; format: functional
MDA-MB-231 [13] = assay: Sensitization of 100 ng/mLTRAIL-induced apoptosis in human MDA-MB-231 cells assessed as combination index at 10 uM after 24 hrs by ATPlite assay; format: functional
[14] = target: E3 ubiquitin-protein ligase XIAP (Homo sapiens, UniProt P98170); assay: Binding affinity to histidine6-tagged human XIAP Bir3 domain expressed in Escherichia coli BL21(DE3)
E3 ubiquitin-protein ligase XIAP, sequence (P98170 whole entry, the tested form may be a part): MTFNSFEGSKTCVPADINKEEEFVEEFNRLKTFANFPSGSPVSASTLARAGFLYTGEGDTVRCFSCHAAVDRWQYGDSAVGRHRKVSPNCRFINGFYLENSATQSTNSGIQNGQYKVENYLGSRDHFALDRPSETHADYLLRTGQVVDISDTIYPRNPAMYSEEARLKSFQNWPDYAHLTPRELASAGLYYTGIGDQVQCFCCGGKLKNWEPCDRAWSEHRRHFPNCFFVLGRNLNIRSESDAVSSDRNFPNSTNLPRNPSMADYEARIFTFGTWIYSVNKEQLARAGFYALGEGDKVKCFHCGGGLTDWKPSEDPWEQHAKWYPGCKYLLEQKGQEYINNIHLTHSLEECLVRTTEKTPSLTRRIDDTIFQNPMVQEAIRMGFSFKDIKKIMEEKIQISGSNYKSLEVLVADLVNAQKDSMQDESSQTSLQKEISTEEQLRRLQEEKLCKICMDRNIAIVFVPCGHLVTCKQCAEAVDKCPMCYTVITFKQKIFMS
Method in brief: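 Binding to 15N-labelled Bir3 was measured by 2D [15N,1H]-HSQC NMR titration at 300 K. Samples held 0.1 mM protein in 100 mM potassium phosphate pH 7.0 with 5% DMSO and 7% D2O. At least six ligand concentrations were used. Kd came from a non-linear least-squares fit of fractional shift change (p) against ligand concentration.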

MDA-MB-231 [15] = assay: cells; details: Homo sapiens, MDA-MB-231, 48 h

half-life [4]: > 120 min
Stability (Plasma): 93.9%
half-life [5]: 14.5 min
clearance [6]: 47.7 µL/min/mg
permeability [7]: 27%
solubility kinetic at 24 h [8]: > 100 µg/mL
Compound: CN[C@@H](C)C(=O)Nc1ccc(Oc2ccc(OC)cc2)c(C(=O)NCc2csc(-c3cccs3)n2)c1
Activity (MDA-MB-231 [1]): 0.27
Activity (MDA-MB-231 [2]): 0.32
Activity (MEF [3]): Toxic
Activity (MEF [9]): Active
Activity (MDA-MB-231 [10]): Active
Activity (MDA-MB-231 [11]): 0.44
Activity (MDA-MB-231 [12]): 0.4
Activity (MDA-MB-231 [13]): 0.41

Kd [14]: 200 µM
Compound: C[C@H](N)C(=O)Nc1ccc(Oc2ccccc2Cl)cc1

IC50 (MDA-MB-231 [15]): > 50 µM
Compound: CC[C@H](C)[C@H](NC(=O)[C@@H]1CCCN1C(=O)[C@@H](NC(=O)[C@H](C)N)C(C)C)C(=O)O
